Legend:
[1] = tested on: Respiratory syncytial virus; experiment: Antiviral activity against Respiratory syncytial virus infected in human Hep2 cells assessed as inhibition of virus-induced cytopathogenic effect by plaque reduction assay; assay type: functional, organism-based; conditions: HEp-2
[2] = Therapeutic index, ratio of TC50 for MDCK cells to IC50 for Influenza A virus infected in MDCK cells; assay type: cell-based; conditions: dog, read-out: TI
Method in brief: (§1)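 Antiviral IC50 came from a virus-induced cytopathic effect reduction assay in infected cells. Therapeutic index was calculated as TC50 divided by IC50.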

Human respirovirus 3 = experiment: Antiviral activity against Parainfluenza virus type 3 infected in human Hep2 cells assessed as inhibition of virus-induced cytopathogenic effect by plaque reduction assay; assay type: functional, organism-based; conditions: Human respirovirus 3, HEp-2
Influenza A virus = experiment: Antiviral activity against Influenza A virus infected in MDCK cells assessed as inhibition of virus-induced cytopathogenic effect by plaque reduction assay; assay type: functional, organism-based
[3] = Therapeutic index, ratio of TC50 for human Hep2 cells to IC50 for Respiratory syncytial virus infected in human Hep2 cells; assay type: cell-based, HEp-2; conditions: read-out: TI; method in brief: as §1
[4] = Cytotoxicity against human Hep2 cells; assay type: cell-based, HEp-2; conditions: read-out: TC50 (the source's name)
[5] = Therapeutic index, ratio of TC50 for human Hep2 cells to IC50 for Parainfluenza virus type 3 infected in human Hep2 cells; assay type: cell-based, HEp-2; conditions: read-out: TI; method in brief: as §1
[6] = Cytotoxicity against MDCK cells; assay type: cell-based, Canis lupus familiaris; conditions: dog, read-out: TC50 (the source's name)

CC(C)[C@@H](C)/C=C/[C@@H](C)[C@H]1CC[C@H]2C3=CC[C@H]4C[C@@H](O)CC[C@]4(C)[C@H]3CC[C@]12C
IC50 [1]: 50.5 µM | selectivity ratio [2]: 2 | IC50 (Human respirovirus 3): 50.5 µM | IC50 (Influenza A virus): 202 µM | selectivity ratio [3]: 6 | CC50 [4]: 303 µM | selectivity ratio [5]: 6 | CC50 [6]: 405 µM

CC(=O)O[C@H]1C[C@@H]2O[C@@]2(C)C[C@@H]2OC(=O)[C@H](C)[C@H]2[C@H]2C=C1C(=O)O2
IC50 [1]: 61.9 µM | selectivity ratio [2]: 1 | IC50 (Human respirovirus 3): 186 µM | IC50 (Influenza A virus): 186 µM | selectivity ratio [3]: 3 | CC50 [4]: 186 µM | selectivity ratio [5]: 1 | CC50 [6]: 186 µM

COc1ccc(-c2oc3cc(OC)c(OC)c(O)c3c(=O)c2OS(=O)(=O)O)cc1
IC50 [1]: 79 µM | selectivity ratio [2]: 3 | IC50 (Human respirovirus 3): 19.7 µM | IC50 (Influenza A virus): 79 µM | selectivity ratio [3]: 6 | CC50 [4]: 472 µM | selectivity ratio [5]: 24 | CC50 [6]: 237 µM

C[C@H]1C(=O)O[C@H]2C[C@]3(C)O[C@H]3CCC3=C[C@@H](OC3=O)[C@@H]21
IC50 [1]: 37.4 µM | selectivity ratio [2]: < 1.7 | IC50 (Human respirovirus 3): 37.4 µM | IC50 (Influenza A virus): > 360 µM | selectivity ratio [3]: 16 | CC50 [4]: 600 µM | selectivity ratio [5]: 16 | CC50 [6]: 600 µM

C[C@H]1C(=O)O[C@H]2C[C@]3(C)O[C@H]3[C@@H]3O[C@@H]3C3=C[C@@H](OC3=O)[C@@H]21 [DIHYDROMIKANOLIDE]
IC50 [1]: 143 µM | selectivity ratio [2]: 1.5 | IC50 (Human respirovirus 3): 143 µM | IC50 (Influenza A virus): 143 µM | selectivity ratio [3]: 1.5 | CC50 [4]: 214 µM | selectivity ratio [5]: 1.5 | CC50 [6]: 214 µM

COc1ccc(-c2oc3cc(OC)c(OC)c(O)c3c(=O)c2O)cc1 [MIKANIN]
IC50 [1]: 55.5 µM | selectivity ratio [2]: 3 | IC50 (Human respirovirus 3): 41.6 µM | IC50 (Influenza A virus): 167 µM | selectivity ratio [3]: 1.5 | CC50 [4]: 83.1 µM | selectivity ratio [5]: 2 | CC50 [6]: 500 µM

NC(=O)c1ncn([C@@H]2O[C@H](CO)[C@@H](O)[C@H]2O)n1 [RIBAVIRIN]
IC50 [1]: 10.7 µM | IC50 (Human respirovirus 3): 10.7 µM | IC50 (Influenza A virus): 42.6 µM | CC50 [6]: > 256 µM

Reference: ChEMBL document CHEMBL1151977, “Antiviral constituents against respiratory viruses from Mikania micrantha” (J Nat Prod, 2009)
